In one data set the target is Cannabinoid receptor 1 (Homo sapiens, UniProt P21554). The experiment in a line: Displacement of [3H]-CP55940 from human CB1 receptor after 1 hr by scintillation counting analysis.
Data set [1] has as its target T1, Cannabinoid receptor 2 (Homo sapiens, UniProt P34972). The experiment in a line: Displacement of [3H]-CP55940 from human CB2 receptor after 1 hr by scintillation counting analysis. On the technique in general: Loss of bound radioactivity is the signal in a displacement assay; it reports binding, not function.
Data set [2] concerns the target T1, Cannabinoid receptor 2. The experiment in a line: Agonist activity at human CB2 receptor after 1 hr by [35S]-GTPgammaS binding assay. It is filed as functional. (In general: GTPγS is a poorly hydrolysed GTP analogue; its binding reports G protein activation.)
Data set [3] concerns Mus musculus. The data set is described as follows: Anticolitis activity in TNBS-induced C57Bl6 mouse acute colitis model assessed as downregulation of TNF-alpha mRNA expression in colon at 10 mg/kg, po qd administered over 7 days, starting 2 days prior to TNBS challenge measured 5 days post TNBS challenge by real-time PCR analysis. Type of data set: functional, organism-based. Details: dose 10 mg/kg. A digest of the protocol:
(§1)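 Mice given test article orally in carboxymethyl cellulose once daily at 0.1, 1 or 10 mg/kg for 7 days, beginning 2 days before TNBS colitis induction; vehicle-only (CMC) controls. Survival followed throughout; body weight loss, semiquantitative macroscopic colon score, histological score and colonic TNFα and IL-1β mRNA assessed at euthanasia 5 days after TNBS. Mean ± SEM, 10 mice per group.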
A general note: In qPCR the cycle at which signal appears reflects the starting amount.

Data set [4] is described as follows: Fraction unbound in human plasma after 18 hrs by equilibrium dialysis method. Type of data set: ADME, cell-free. An outline of the steps:
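Plasma protein binding by equilibrium dialysis, 18 h at 37 °C.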

The test system of data set [5] is Mus musculus. The data set is described as follows: Anticolitis activity in po dosed TNBS-induced C57Bl6 mouse acute colitis model assessed as reduction of body weight loss administered as qd over 7 days, starting 2 days prior to TNBS challenge measured 5 days post TNBS challenge. Type of data set: functional, organism-based. A digest of the protocol: as §1
Data set [6] deals with Mus musculus. The experiment in a line: Anticolitis activity in TNBS-induced C57Bl6 mouse acute colitis model assessed as decrease in bowel thickness and areas of ulceration at 10 mg/kg, po qd administered over 7 days, starting 2 days prior to TNBS challenge measured 5 days post TNBS challenge (reference value: 4.9). It is filed as functional. A digest of the protocol:
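Mouse acute colitis induced by TNBS. Compound given orally in carboxymethyl cellulose (CMC) once daily at 0.1, 1 and 10 mg/kg for 7 days, starting 2 days before induction; controls received CMC alone. Mice euthanised 5 days after TNBS. Colon damage graded with a semiquantitative macroscopic score; mean ± SEM of 10 mice per group, compared with vehicle.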

The nature of data set [7]: Permeability across apical to basolateral side in human Caco2 cells at 10 uM after 60 mins. Type of data set: ADME, cell-based. The conditions noted are these: Caco-2, read-out: permeability.
The subject of data set [8] is Mus musculus. The data set is described as follows: Anticolitis activity in po dosed TNBS-induced C57Bl6 mouse acute colitis model assessed as decrease in bowel thickness and areas of ulceration administered as qd over 7 days, starting 2 days prior to TNBS challenge measured 5 days post TNBS challenge. It is filed as functional, organism-based. An outline of the steps: as §1

The target in the next data set is hERG (KCNH2) (Homo sapiens, UniProt Q12809). The data set is described as follows: Binding affinity to human ERG expressed in HEK293 cells assessed as inhibition of tail current at 1 uM after 5 to 10 mins by patch-clamp assay relative to control. Type of data set: cell-based. As to conditions: HEK293 cells expressing human ERG. A digest of the protocol: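 hERG-expressing HEK 293 cells, conventional whole-cell patch clamp; compound at 1 μM applied cumulatively for 5–10 min at room temperature; tail current inhibition read.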

For data set [9], the system named is Mus musculus. The experiment in a line: Anticolitis activity in TNBS-induced C57Bl6 mouse acute colitis model assessed as reduction of mortality rate at 0.1 to 10 mg/kg, po qd administered over 7 days, starting 2 days prior to TNBS challenge measured 5 days post TNBS challenge relative to vehicle-treated control. Type of data set: functional, organism-based. An outline of the steps:
as §1

Data set [10] can be described thus: Metabolic stability in human liver microsomes assessed as compound remaining at 1 uM after 60 mins. Type of data set: ADME. As to conditions: read-out: Stability. An outline of the steps:
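Compound (1 μM) incubated with human liver microsomes (0.3 mg/mL) at 37 °C, sampled at 0 and 60 min; percent remaining reported.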

Data set [11] deals with Mus musculus. The experiment in a line: Anticolitis activity in TNBS-induced C57Bl6 mouse acute colitis model assessed as downregulation of IL-1beta mRNA expression in colon at 10 mg/kg, po qd administered over 7 days, starting 2 days prior to TNBS challenge measured 5 days post TNBS challenge by real-time PCR analysis. Details: dose 10 mg/kg. It is filed as functional, organism-based. A digest of the protocol:
as §1

The subject of data set [12] is Mus musculus. The data set is described as follows: Anticolitis activity in TNBS-induced C57Bl6 mouse acute colitis model assessed as decrease in degree of inflammation infiltrate, presence of erosion, ulceration, necrosis and depth, surface extension of lesions at 10 mg/kg, po qd administered over 7 days, starting 2 days prior to TNBS challenge measured 5 days post TNBS challenge by Giemsa staining relative to vehicle-treated control. Type of data set: functional. Details: scale not given: the % may be the effect or the level left. A digest of the protocol: as §1

In a further data set the test system is MDCK-II. The experiment in a line: Inhibition of MDR1 in MDCK2 cells at 10 uM after 30 mins by calcein AM uptake assay relative to control. It is filed as cell-based. The conditions noted are these: Canis lupus familiaris. An outline of the steps:
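MDR1-MDCKII cells; P-gp function read as cellular calcein AM uptake after 30 min incubation at 37 °C.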

The structures appear in SMILES notation. Calls of active or inactive are those of the source. The calls are words filed in the database; no cut-off is given here. Some results are limits rather than exact numbers.

T1 sequence (P34972 whole entry): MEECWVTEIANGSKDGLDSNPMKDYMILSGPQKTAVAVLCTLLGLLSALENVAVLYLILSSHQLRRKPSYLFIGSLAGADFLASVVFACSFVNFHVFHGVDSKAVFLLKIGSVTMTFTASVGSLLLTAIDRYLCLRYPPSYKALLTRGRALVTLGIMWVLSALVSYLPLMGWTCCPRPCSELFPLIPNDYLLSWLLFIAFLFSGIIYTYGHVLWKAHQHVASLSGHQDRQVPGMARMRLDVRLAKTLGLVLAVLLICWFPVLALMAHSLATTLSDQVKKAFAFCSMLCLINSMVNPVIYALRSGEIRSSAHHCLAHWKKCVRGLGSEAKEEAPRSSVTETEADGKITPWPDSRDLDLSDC
Chain of Cannabinoid receptor 1 (P21554 whole entry): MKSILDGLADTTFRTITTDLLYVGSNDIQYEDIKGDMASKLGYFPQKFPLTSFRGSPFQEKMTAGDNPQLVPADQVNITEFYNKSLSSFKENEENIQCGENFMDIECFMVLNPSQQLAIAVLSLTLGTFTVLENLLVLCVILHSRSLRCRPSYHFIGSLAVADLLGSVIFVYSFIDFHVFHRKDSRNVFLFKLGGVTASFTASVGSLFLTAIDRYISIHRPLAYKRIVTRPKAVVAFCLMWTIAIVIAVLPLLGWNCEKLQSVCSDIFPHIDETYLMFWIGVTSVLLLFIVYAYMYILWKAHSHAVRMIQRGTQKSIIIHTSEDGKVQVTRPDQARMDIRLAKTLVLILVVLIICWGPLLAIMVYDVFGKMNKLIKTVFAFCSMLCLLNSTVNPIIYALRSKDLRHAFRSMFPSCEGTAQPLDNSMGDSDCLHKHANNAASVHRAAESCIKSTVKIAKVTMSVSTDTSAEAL
Chain of hERG (KCNH2) (Q12809 whole entry): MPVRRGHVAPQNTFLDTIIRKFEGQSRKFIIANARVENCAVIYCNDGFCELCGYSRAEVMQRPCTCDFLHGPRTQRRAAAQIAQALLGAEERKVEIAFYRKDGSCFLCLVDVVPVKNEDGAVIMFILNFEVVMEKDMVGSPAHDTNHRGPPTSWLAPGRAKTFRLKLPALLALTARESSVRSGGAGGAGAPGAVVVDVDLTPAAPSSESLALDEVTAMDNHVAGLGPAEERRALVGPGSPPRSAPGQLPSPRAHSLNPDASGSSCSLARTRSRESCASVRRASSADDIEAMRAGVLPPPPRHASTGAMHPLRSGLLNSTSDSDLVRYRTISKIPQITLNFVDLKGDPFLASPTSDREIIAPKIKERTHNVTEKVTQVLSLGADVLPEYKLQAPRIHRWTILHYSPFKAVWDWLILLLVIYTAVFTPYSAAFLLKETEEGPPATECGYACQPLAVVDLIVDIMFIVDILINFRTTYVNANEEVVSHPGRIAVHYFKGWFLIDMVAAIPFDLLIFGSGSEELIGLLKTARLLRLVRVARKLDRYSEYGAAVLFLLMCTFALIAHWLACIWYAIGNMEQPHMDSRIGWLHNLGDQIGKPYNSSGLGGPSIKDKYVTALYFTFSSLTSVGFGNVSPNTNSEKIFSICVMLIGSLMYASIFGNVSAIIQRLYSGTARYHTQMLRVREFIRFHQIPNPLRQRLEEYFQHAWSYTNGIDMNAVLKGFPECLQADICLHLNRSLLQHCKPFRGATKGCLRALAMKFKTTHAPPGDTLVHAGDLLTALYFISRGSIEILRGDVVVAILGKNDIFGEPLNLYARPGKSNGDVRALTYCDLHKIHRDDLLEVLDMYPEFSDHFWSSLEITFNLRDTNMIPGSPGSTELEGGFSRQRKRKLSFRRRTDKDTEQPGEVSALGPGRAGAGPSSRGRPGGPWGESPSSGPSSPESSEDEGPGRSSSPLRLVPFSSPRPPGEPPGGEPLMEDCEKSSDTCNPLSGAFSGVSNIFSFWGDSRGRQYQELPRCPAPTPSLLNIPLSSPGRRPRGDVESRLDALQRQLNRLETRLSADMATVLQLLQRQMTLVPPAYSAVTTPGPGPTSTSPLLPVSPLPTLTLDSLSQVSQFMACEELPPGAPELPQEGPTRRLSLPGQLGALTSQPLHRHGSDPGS

As usually defined, the Ki is a measure of affinity in units of concentration, obtained from inhibition or displacement. In the case of `CCCCCn1cc2c(=O)n(CCC34CC5CC(CC(C5)C3)C4)nc-2c2ccccc21`, the Ki at Cannabinoid receptor 1 is greater than 3 µM.

`CCCCCn1c(-c2ccccc2)c2c(=O)n(Cc3ccccc3)nc-2c2ccccc21`: the Ki on Cannabinoid receptor 1 and on Cannabinoid receptor 2 [1] was greater than 3 µM throughout.

As for `CCCCCn1cc2c(=O)n(-c3ccccc3)nc-2c2ccccc21`, the Ki on Cannabinoid receptor 1 is greater than 3 µM; on Cannabinoid receptor 2 [1], 1.36 µM.

Consider `CCCCCn1cc(C(=O)NCC23CC4CC(CC(C4)C2)C3)c(=O)c2ccccc21`, for which the Ki at Cannabinoid receptor 1 is greater than 3 µM; at Cannabinoid receptor 2 [1] it was 0.0216 µM.

At Cannabinoid receptor 1, `CCCCCn1cc(C(=O)NC23CC4CC(CC(C4)C2)C3)c(=O)c(-c2ccncc2)c1C` returned an inhibition constant (Ki) greater than 1 µM.

For `CCCCCn1cc2c(=O)n(-c3ccc(OC)cc3)nc-2c2ccccc21`, the Ki at Cannabinoid receptor 1 and at Cannabinoid receptor 2 [1] was greater than 3 µM in each case.

For `CCCCCn1cc2c(=O)n(-c3cccc(C(F)(F)F)c3)nc-2c2ccccc21`, the Ki was greater than 3 µM at Cannabinoid receptor 1 and 0.0292 µM on Cannabinoid receptor 2 [1].

As usually defined, the Emax is the size of the effect at its maximum, as opposed to the concentration needed. `CCCCCn1cc2c(=O)n(CC3CCCCC3)nc-2c2ccccc21` came in with an Emax on Cannabinoid receptor 2 [2] of 149%.

Take `CCCCCn1c(-c2ccccc2)c2c(=O)n(-c3ccc(OC)cc3)nc-2c2ccccc21`: the Ki on Cannabinoid receptor 1 and on Cannabinoid receptor 2 [1] was greater than 3 µM in each case.

As to `CCCCCn1c(-c2ccccc2)c2c(=O)n(CCCc3ccccc3)nc-2c2ccccc21`, the inhibition constant (Ki) on Cannabinoid receptor 1 and at Cannabinoid receptor 2 [1] was greater than 3 µM throughout.

Take `CCCCCn1c(-c2ccccc2)c2c(=O)[nH]nc-2c2ccccc21`: the Ki on Cannabinoid receptor 1 and at Cannabinoid receptor 2 [1] was greater than 3 µM each time.

The term fraction unbound denotes free concentration divided by total concentration. The inhibition is how much of the control response was suppressed. `CCCCCn1cc2c(=O)n(CC34CC5CC(CC(C5)C3)C4)nc-2c2ccccc21`: the outcome with Mus musculus [3] was inactive. The compound also registered a fraction unbound at 18 h in [4] of less than 1. Moreover, the Activity entry is “Dose-dependent effect” in the data set on Mus musculus [5], “Dose-dependent effect” in the data set on Mus musculus [8] and 65% in the data set with Mus musculus [12]. In addition, the “fold change (FC)” value in the data set on Mus musculus [6] amounted to 1.7. Further, in [7], the Papp A→B at 1 h, 10 µM came to 0.8 ×10⁻⁶ cm/s. In addition, at hERG (KCNH2), the inhibition at 1 µM is 35.5%. At Cannabinoid receptor 1, this compound registered a Ki greater than 3 µM. The result in the data set with Mus musculus [9] and in the data set with Mus musculus [11] was Active. For the same compound, the remaining at 1 h, 1 µM in data set [10] was found to be 64%. On Cannabinoid receptor 2 [2], this compound gave an Emax of 163%. Besides, in the data set with MDCK-II, the inhibition is 30.6%.

In turn, `CCCCCn1cc2c(=O)n(CCC3CCCCC3)nc-2c2ccccc21` came in with an Emax on Cannabinoid receptor 2 [2] of 141%.

Turning to `CCCCCn1c(-c2ccccc2)c2c(=O)n(-c3ccccc3)nc-2c2ccccc21`, the Ki at Cannabinoid receptor 1 and at Cannabinoid receptor 2 [1] was greater than 3 µM in each case.

Take `CCCCCn1c(-c2ccccc2)c2c(=O)n(-c3cccc(C(F)(F)F)c3)nc-2c2ccccc21`: the Ki on Cannabinoid receptor 1 and at Cannabinoid receptor 2 [1] was greater than 3 µM each time.

Turning to `CCCCCn1cc2c(=O)n(CCCc3ccccc3)nc-2c2ccccc21`, the Ki on Cannabinoid receptor 1 and at Cannabinoid receptor 2 [1] was greater than 3 µM throughout.

`CCCCCn1cc2c(=O)n(C3CCCCC3)nc-2c2ccccc21` came in with an Emax on Cannabinoid receptor 2 [2] of 160%.

The record behind these values is ChEMBL document CHEMBL3421616, “Conformational Restriction Leading to a Selective CB2 Cannabinoid Receptor Agonist Orally Active Against Colitis” (ACS Med Chem Lett, 2015).
